Reference: ChEMBL document CHEMBL1157207, “Synthesis of 3,5-bis(2-indolyl)pyridine and 3-[(2-indolyl)-5-phenyl]pyridine derivatives as CDK inhibitors and cytotoxic agents” (Bioorg Med Chem, 2008)

Legend:
[1] = test system: CCRF-CEM; experiment: Cytotoxicity against human CEM cells; type: functional, cell-based
How it was run: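 CEM human leukaemia cells kept in RPMI 1640 with 10% FBS, 2 mM glutamine, penicillin/streptomycin, 37 °C, 5% CO2. Exponentially growing cells seeded at 2×10^4 per well with various drug concentrations, 72 h at 37 °C; tetrazolium dye (CellTiter 96 AQueous One) then added for 2 h, absorbance read at 492 nm. IC50 averaged from two experiments.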

[2] = Inhibition of pig brain GSK3alpha/beta; design: species or system Sus scrofa
How it was run: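 GSK-3α/β purified from porcine brain, diluted 1/100 in 1 mg/ml BSA, 10 mM DTT. Assayed in buffer A (pH 7.5, with heparin) with GS-1 peptide (5 µl of 40 µM) as substrate and 15 µM [γ-33P]ATP, 30 µl final, 30 min at 30 °C. Detection by P81 phosphocellulose paper binding, phosphoric acid washes, scintillation counting. IC50 averaged from two experiments; DMSO controls.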

[3] = Inhibition of starfish CDK1/cyclin B; design: species or system Marthasterias glacialis
How it was run: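 CDK1/cyclin B taken from M-phase starfish (Marthasterias glacialis) oocytes and affinity-purified on p9CKShs1-sepharose beads, eluted with free p9CKShs1. Assayed in buffer C with 1 mg/ml histone H1 and 15 µM [γ-33P]ATP, 30 µl final, 10 min at 30 °C. Detection by P81 phosphocellulose paper binding and scintillation counting. IC50 averaged from two experiments.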

[4] = Inhibition of recombinant CDK5/p25 expressed in Escherichia coli
How it was run: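 Recombinant CDK5 and p25 expressed in E. coli as GST fusions, purified on glutathione-agarose and mixed in equal amounts. Assayed in buffer C with 1 mg/ml histone H1 and 15 µM [γ-33P]ATP, 30 µl final, 10 min at 30 °C. Detection by P81 phosphocellulose paper binding and scintillation counting. IC50 averaged from two experiments.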

IC50 [2] [µM]	IC50 [4] [µM]	Compound	IC50 [1] [µM]	IC50 [3] [µM]
4.6	6.7	CN(C)CCOc1ccc(-c2cncc(-c3cc4cc(O)ccc4[nH]3)c2)cc1	12.3	3.6
> 10	–	CN(C)CCOc1ccc(-c2cncc(-c3cc4ccccc4n3CCN(C)C)c2)cc1	7.97	> 10
3.8	5	CN(C)CCCOc1ccc(-c2cncc(-c3cc4cc(O)ccc4[nH]3)c2)cc1	5.35	1.9
> 10	–	CN(C)CCCn1c(-c2cncc(-c3cc4cc(O)ccc4n3CCCN(C)C)c2)cc2cc(O)ccc21	11.1	> 10
> 10	–	CN(C)CCn1c(-c2cncc(-c3cc4cc(O)ccc4[nH]3)c2)cc2cc(O)ccc21	5.76	> 10
40	1.5	Oc1ccc(-c2cncc(-c3cc4cc(O)ccc4[nH]3)c2)cc1	14.5	0.31
> 10	–	CN(C)CCCOc1ccc(-c2cncc(-c3cc4ccccc4n3CCCN(C)C)c2)cc1	4.19	> 10
30	1.2	Oc1ccc2[nH]c(-c3cncc(-c4cc5cc(O)ccc5[nH]4)c3)cc2c1	7.99	0.54
31	1	CN(C)CCCOc1ccc(-c2cncc(-c3cc4ccccc4[nH]3)c2)cc1	5.4	0.9
> 10	–	CN(C)CCCOc1ccc(-c2cncc(-c3cc4cc(O)ccc4n3CCCN(C)C)c2)cc1	12.7	> 10
> 10	–	CN(C)CCn1c(-c2cncc(-c3cc4cc(O)ccc4n3CCN(C)C)c2)cc2cc(O)ccc21	14.8	> 10
> 100	0.9	Oc1ccc(-c2cncc(-c3cc4ccccc4[nH]3)c2)cc1	4.67	0.7
4.8	3.1	CN(C)CCOc1ccc(-c2cncc(-c3cc4ccccc4[nH]3)c2)cc1	9.02	2.5
> 10	–	CN(C)CCCn1c(-c2cncc(-c3cc4cc(O)ccc4[nH]3)c2)cc2cc(O)ccc21	14.2	> 10
> 10	–	CN(C)CCOc1ccc(-c2cncc(-c3cc4cc(O)ccc4n3CCN(C)C)c2)cc1	31.9	> 10
